Assay results reported in ChEMBL document CHEMBL4819105, “Synthesis and activity of N-(5-hydroxy-3,4,6-trimethylpyridin-2-yl)acetamide analogues as anticolitis agents via dual inhibition of TNF-α- and IL-6-induced cell adhesions” (2021).
Calls of active or inactive are those of the source. No cut-off for these calls is given here.

Key:
[1] = Inhibition of TNF-alpha-induced cell adhesion in human U937 cells assessed as reduction in cell adhesion to HT-29 cells at 1 uM relative to control; type: functional; settings: U-937
[2] = Inhibition of IL-6-induced cell adhesion in human U937 cells assessed as reduction in cell adhesion to HT-29 cells at 1 uM relative to control; type: functional; settings: U-937
Rattus norvegicus [3] = assay: Anti-colitis activity against TNBS-induced rat model of colitis assessed as increase in colon weight at 300 mg/kg, po administered for 5 days and measured on day 5; type: functional, organism-based; settings: time 5.0 day
How it was run: (§1)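 Rat colitis induced by rectal TNBS. Test agents given orally once daily for 5 days. Read-outs are body weight, colon appearance (congestion, adhesion), and colon tissue weight/length. MPO in colon tissue was measured with an MPO assay kit. Groups were compared against mock control and vehicle-treated TNBS animals, with P < 0.05 taken as significant.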

Rattus norvegicus [4] = assay: Anti-colitis activity against TNBS-induced rat model of colitis assessed as increase in colon length at 300 mg/kg, po administered for 5 days and measured on day 5; type: functional, organism-based; settings: time 5.0 day; how it was run: as §1
Rattus norvegicus [5] = assay: Anti-colitis activity against TNBS-induced rat model of colitis assessed as decrease in congestion at 300 mg/kg, po administered for 5 days and measured on day 5; type: functional, organism-based; settings: time 5.0 day; how it was run: as §1
Rattus norvegicus [6] = assay: Anti-colitis activity against TNBS-induced rat model of colitis assessed as decrease in adhesion at 300 mg/kg, po administered for 5 days and measured on day 5; type: functional, organism-based; settings: time 5.0 day; how it was run: as §1
Rattus norvegicus [7] = assay: Anti-colitis activity against TNBS-induced rat model of colitis assessed as decrease in MPO level in colon at 300 mg/kg, po administered for 5 days and measured on day 5; type: functional, organism-based; settings: time 5.0 day; how it was run: as §1
Rattus norvegicus [8] = assay: Anti-colitis activity against TNBS-induced rat model of colitis assessed as increase in body weight at 300 mg/kg, po administered for 5 days and measured on day 5; type: functional, organism-based; settings: time 5.0 day; how it was run: as §1
[9] = Inhibition of TNF-alpha-induced cell adhesion in human U937 cells assessed as reduction in cell adhesion to HT-29 cells at 1000 uM relative to control; type: functional; settings: U-937
[10] = Inhibition of IL-6-induced cell adhesion in human U937 cells assessed as reduction in cell adhesion to HT-29 cells at 1000 uM relative to control; type: functional; settings: U-937
Rattus norvegicus [11] = assay: Anti-colitis activity against TNBS-induced rat model of colitis assessed as increase in body weight at 1 mg/kg, po administered for 5 days and measured on day 5; type: functional, organism-based; settings: time 5.0 day; how it was run: as §1
Rattus norvegicus [12] = assay: Anti-colitis activity against TNBS-induced rat model of colitis assessed as decrease in MPO level in colon at 1 mg/kg, po administered for 5 days and measured on day 5; type: functional, organism-based; settings: time 5.0 day; how it was run: as §1
Rattus norvegicus [13] = assay: Anti-colitis activity against TNBS-induced rat model of colitis assessed as increase in colon weight at 1 mg/kg, po administered for 5 days and measured on day 5; type: functional, organism-based; settings: time 5.0 day; how it was run: as §1
Rattus norvegicus [14] = assay: Anti-colitis activity against TNBS-induced rat model of colitis assessed as decrease in congestion at 1 mg/kg, po administered for 5 days and measured on day 5; type: functional, organism-based; settings: time 5.0 day; how it was run: as §1
Rattus norvegicus [15] = assay: Anti-colitis activity against TNBS-induced rat model of colitis assessed as increase in body weight at 1 mg/kg, po administered for 5 days and measured on day 5; settings: time 5.0 day
Rattus norvegicus [16] = assay: Anti-colitis activity against TNBS-induced rat model of colitis assessed as decrease in adhesion at 1 mg/kg, po administered for 5 days and measured on day 5; type: functional, organism-based; settings: time 5.0 day; how it was run: as §1
Rattus norvegicus [17] = assay: Anti-colitis activity against TNBS-induced rat model of colitis assessed as increase in colon weight at 1 to 10 mg/kg, po administered for 5 days and measured on day 5; type: functional, organism-based; settings: dose 1-10 mg/kg, time 5.0 day; how it was run: as §1
Rattus norvegicus [18] = assay: Anti-colitis activity against TNBS-induced rat model of colitis assessed as decrease in congestion at 1 to 10 mg/kg, po administered for 5 days and measured on day 5; type: functional, organism-based; settings: dose 1-10 mg/kg, time 5.0 day; how it was run: as §1
Rattus norvegicus [19] = assay: Anti-colitis activity against TNBS-induced rat model of colitis assessed as increase in colon length at 1 to 10 mg/kg, po administered for 5 days and measured on day 5; type: functional, organism-based; settings: dose 1-10 mg/kg, time 5.0 day; how it was run: as §1
Rattus norvegicus [20] = assay: Anti-colitis activity against TNBS-induced rat model of colitis assessed as increase in body weight administered po for 5 days and measured on day 5; type: functional, organism-based; settings: dose 1-10 mg/kg, time 5.0 day; how it was run: as §1
Rattus norvegicus [21] = assay: Anti-colitis activity against TNBS-induced rat model of colitis assessed as decrease in adhesion at 1 to 10 mg/kg, po administered for 5 days and measured on day 5; type: functional, organism-based; settings: dose 1-10 mg/kg, time 5.0 day; how it was run: as §1
Rattus norvegicus [22] = assay: Anti-colitis activity against TNBS-induced rat model of colitis assessed as decrease in MPO level in colon at 1 to 10 mg/kg, po administered for 5 days and measured on day 5; type: functional, organism-based; settings: dose 1-10 mg/kg, time 5.0 day; how it was run: as §1

| SMILES | inhibition at 1 µM [1] [%] | inhibition at 1 µM [2] [%] | other results |
| --- | --- | --- | --- |
| Cc1nc(NC(=O)COc2ccccc2)c(C)c(C)c1O | 10.8 | 11.4 | – |
| O=C(O)c1cc(/N=N/c2ccc(S(=O)(=O)Nc3ccccn3)cc2)ccc1O | – | – | Activity (Rattus norvegicus [3]): Active; Activity (Rattus norvegicus [4]): Active; Activity (Rattus norvegicus [5]): Active; Activity (Rattus norvegicus [6]): Active; Activity (Rattus norvegicus [7]): Active; Activity (Rattus norvegicus [8]): Active |
| Cc1nc(NC(=O)C2CCCCC2)c(C)c(C)c1O | – | 56.7 | – |
| C=CCC(=O)Nc1nc(C)c(O)c(C)c1C | 31.9 | 21.3 | – |
| Cc1nc(NC(=O)CC(C)C)c(C)c(C)c1O | 52.3 | 48 | – |
| C[C@@H]1CCN(C(=O)CC#N)C[C@@H]1N(C)c1ncnc2[nH]ccc12 [TOFACITINIB] | 49.1 | 58.6 | – |
| Nc1ccc(O)c(C(=O)O)c1 [MESALAMINE] | – | – | inhibition at 1000 µM [9]: 9.9%; inhibition at 1000 µM [10]: 1.7% |
| Cc1nc(NC(=O)CCc2ccccc2)c(C)c(C)c1O | – | 69.6 | Activity (Rattus norvegicus [11]): Active; Activity (Rattus norvegicus [12]): Active; Activity (Rattus norvegicus [13]): Active; Activity (Rattus norvegicus [14]): Active; Activity (Rattus norvegicus [15]): Active; Activity (Rattus norvegicus [16]): Active |
| Cc1nc(NC(=O)CCc2ccccc2F)c(C)c(C)c1O | 13.9 | 18 | – |
| Cc1nc(NC(=O)C(Cl)c2ccccc2)c(C)c(C)c1O (stereo not drawn) | 36.6 | 22.5 | – |
| CCCCCCCCCCCCCCCC(=O)Nc1nc(C)c(O)c(C)c1C | 31.7 | 17.4 | – |
| Cc1nc(NC(=O)C(Cl)Cl)c(C)c(C)c1O | – | 52.7 | – |
| Cc1nc(NC(=O)CCc2ccccc2Br)c(C)c(C)c1O | 35.3 | 22 | – |
| CCCC(=O)Nc1nc(C)c(O)c(C)c1C | 10 | 17.5 | – |
| Cc1nc(NC(=O)Cc2ccc(F)cc2)c(C)c(C)c1O | 7.2 | 18.1 | – |
| Cc1nc(NC(=O)/C=C/c2ccccc2)c(C)c(C)c1O | 25.2 | 14.2 | – |
| Cc1nc(NC(=O)CCc2ccc(Cl)cc2Cl)c(C)c(C)c1O | 41.5 | 35.9 | – |
| Cc1ccccc1CCC(=O)Nc1nc(C)c(O)c(C)c1C | 20.2 | 12.9 | – |
| Cc1nc(NC(=O)CCCCl)c(C)c(C)c1O | – | 17.8 | – |
| Cc1nc(NC(=O)C(C)(C)C)c(C)c(C)c1O | – | 21.1 | – |
| Cc1nc(NC(=O)C(C)C)c(C)c(C)c1O | 64.2 | 53.9 | – |
| CC(=O)Nc1nc(C)c(O)c(C)c1C | 56 | 47.2 | Activity (Rattus norvegicus [17]): Active; Activity (Rattus norvegicus [18]): Active; Activity (Rattus norvegicus [19]): Active; Activity (Rattus norvegicus [20]): Dose-Dependent Effect; Activity (Rattus norvegicus [21]): Active; Activity (Rattus norvegicus [22]): Active |
| Cc1nc(NC(=O)CCc2ccc(Cl)cc2)c(C)c(C)c1O | 30.6 | 20.8 | – |
| Cc1nc(NC(=O)CC(C)CC(C)(C)C)c(C)c(C)c1O (stereo not drawn) | – | 46.3 | – |
| CCCCCCCCCCCC(=O)Nc1nc(C)c(O)c(C)c1C | – | 44.3 | – |
| CC(=O)OCC(=O)Nc1nc(C)c(O)c(C)c1C | 6.8 | 9.7 | – |
| Cc1nc(NC(=O)Cc2cccc(Br)c2)c(C)c(C)c1O | 6.2 | 9.2 | – |
| CCCCCCCC(=O)Nc1nc(C)c(O)c(C)c1C | 61.5 | 54.8 | – |
| Cc1nc(NC(=O)Cc2ccccc2)c(C)c(C)c1O | 56.6 | 50.2 | – |
| Cc1nc(NC(=O)C2CCCC2)c(C)c(C)c1O | – | 34.8 | – |
